Values after ≈ are worked out from the molar mass of the structure shown. Where only a bound is given, the exact number is not on record here.

The species named for the first assay is Mus musculus. The assay can be described thus: Days of the first positive reaction in […] mice. It counts as functional.
Details: not given
In short, it runs like this:
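Phototoxic skin reaction test in depilated female CD-1 mice. A single oral dose (gavage) or subcutaneous dose was given, followed 1 h later by 3 h of UVA exposure (320–400 nm). The regimen was repeated for up to 4 consecutive days, with initial doses of 30, 100 and 300 mg/kg. PTD50 was derived by the probit method. The first day of positive reaction and the no-effect dose were taken from the raw data.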
Take `CC1(CN)CCN(c2c(F)cc3c(=O)c(C(=O)O)cn(C4CC4)c3c2C(F)(F)F)C1` (stereo not given): the “Day of first positve reaction” value is on record as 0.
On the same count and under the same terms, for `NC1CCN(c2c(F)cc3c(=O)c(C(=O)O)cn(C4CC4)c3c2F)CC1` the value was 2.

For a further assay, the species on record is Mus musculus. The assay can be described thus: Number of mice which show positive phototoxic reaction in 5 mice. The class given is functional.
Details: not given
With `CC1(CN)CCN(c2c(F)cc3c(=O)c(C(=O)O)cn(C4CC4)c3c2C(F)(F)F)C1` (stereo not given), the “No. of pos rxns” value was 0.
Regarding `NC1CCN(c2c(F)cc3c(=O)c(C(=O)O)cn(C4CC4)c3c2F)CC1`, the “No. of pos rxns” value is given as 5.

The subject of a further assay is Escherichia coli. Kind of assay: In vivo efficacy in mouse protection test in Escherichia coli Vogel administered by subcutaneous injection. It counts as functional. The following applies: Escherichia coli, sc; read-out: PD50. In short, it runs like this:
(§1)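 Acute lethal systemic infections in female Charles River CD-1 mice. A single dose was given at challenge, orally by gavage or by subcutaneous injection. PD50 (median protective dose, mg/kg) was determined.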
With `CC1(CN)CCN(c2c(F)cc3c(=O)c(C(=O)O)cn(C4CC4)c3c2C(F)(F)F)C1` (stereo not given), the ED50 was 3.1 mg/kg.
The same measure, in the same setting: for `NC1CCN(c2c(F)cc3c(=O)c(C(=O)O)cn(C4CC4)c3c2F)CC1` the value was 1.2 mg/kg.

A further assay relates to Escherichia coli. Kind of assay: In vivo efficacy in mouse protection test in Escherichia coli Vogel dose administered orally by gavage. It counts as functional. The following applies: Escherichia coli, po; read-out: PD50. The method in brief: as §1
As for `CC1(CN)CCN(c2c(F)cc3c(=O)c(C(=O)O)cn(C4CC4)c3c2C(F)(F)F)C1` (stereo not given), the ED50 came to 8.5 mg/kg.
Turning to `NC1CCN(c2c(F)cc3c(=O)c(C(=O)O)cn(C4CC4)c3c2F)CC1`, the ED50 is 3.7 mg/kg.

Another assay concerns Escherichia coli. Kind of assay: Minimum inhibitory concentration (MIC) against gram negative bacteria Escherichia coli H-560. It counts as functional. The following applies: Escherichia coli; read-out: MIC. In short, it runs like this: (§2)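 MICs were determined by standard broth microtitration against 11 Gram-positive and Gram-negative organisms, in µg/mL. Values come from duplicate or triplicate experiments and are accurate to ±50%.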
As usually defined, the MIC is the lowest concentration that inhibits growth of the organism. With `CC1(CN)CCN(c2c(F)cc3c(=O)c(C(=O)O)cn(C4CC4)c3c2C(F)(F)F)C1` (stereo not given), the MIC was determined as 0.1 µg/mL (≈ 0.234 µM).
`NC1CCN(c2c(F)cc3c(=O)c(C(=O)O)cn(C4CC4)c3c2F)CC1`: the MIC stood at 0.05 µg/mL (≈ 0.138 µM).

The next assay concerns Escherichia coli. The assay can be described thus: Minimum inhibitory concentration (MIC) against gram negative bacteria Escherichia coli Vogel. The class given is functional. The following applies: Escherichia coli; read-out: MIC. In short, it runs like this: as §2
As for `CC1(CN)CCN(c2c(F)cc3c(=O)c(C(=O)O)cn(C4CC4)c3c2C(F)(F)F)C1` (stereo not given), the MIC came to 0.2 µg/mL (≈ 0.468 µM).
Consider `NC1CCN(c2c(F)cc3c(=O)c(C(=O)O)cn(C4CC4)c3c2F)CC1`, for which the MIC was determined as 0.1 µg/mL (≈ 0.275 µM).

The next assay has as its system Enterobacter cloacae. The assay can be described thus: Minimum inhibitory concentration (MIC) against gram negative bacteria Enterobacter cloacae MA-2646. The class given is functional.
Details: not given
On to `CC1(CN)CCN(c2c(F)cc3c(=O)c(C(=O)O)cn(C4CC4)c3c2C(F)(F)F)C1` (stereo not given), for which it took 0.2 µg/mL (≈ 0.468 µM) to inhibit growth (MIC).
As for `NC1CCN(c2c(F)cc3c(=O)c(C(=O)O)cn(C4CC4)c3c2F)CC1`, the MIC was determined as 0.1 µg/mL (≈ 0.275 µM).

Another assay deals with Klebsiella pneumoniae. The assay can be described thus: Minimum inhibitory concentration (MIC) against gram negative bacteria Klebsiella pneumoniae MGH-2. The following applies: Klebsiella pneumoniae; read-out: MIC. It counts as functional. The method in brief:
as §2
Take `CC1(CN)CCN(c2c(F)cc3c(=O)c(C(=O)O)cn(C4CC4)c3c2C(F)(F)F)C1` (stereo not given): the minimum inhibitory concentration (MIC) was 0.4 µg/mL (≈ 0.936 µM).
Still for that read-out and setting: for `NC1CCN(c2c(F)cc3c(=O)c(C(=O)O)cn(C4CC4)c3c2F)CC1` the value was 0.1 µg/mL (≈ 0.275 µM).

The species named for another assay is Mus musculus. Kind of assay: Dose required to induce phototoxic reaction in 50% of mice by probit method at different dosage forms. It counts as functional.
Details: not given
On to `CC1(CN)CCN(c2c(F)cc3c(=O)c(C(=O)O)cn(C4CC4)c3c2C(F)(F)F)C1` (stereo not given), for which the PTD50 was over 100 mg/kg.
`NC1CCN(c2c(F)cc3c(=O)c(C(=O)O)cn(C4CC4)c3c2F)CC1` registered a PTD50 of 55 mg/kg.

For a further assay, the species on record is Mus musculus. Kind of assay: Dose which has no effect to induce phototoxic reaction in 50% of mice by probit method. The class given is functional.
Details: not given
`CC1(CN)CCN(c2c(F)cc3c(=O)c(C(=O)O)cn(C4CC4)c3c2C(F)(F)F)C1` (stereo not given) had a No effect dose of 100 mg/kg.
For `NC1CCN(c2c(F)cc3c(=O)c(C(=O)O)cn(C4CC4)c3c2F)CC1`, the No effect dose turned out to be 30 mg/kg.

The subject of another assay is Mus musculus. The assay can be described thus: Maximum tolerance dose was measured for phototoxic skin reaction by po administration. It counts as functional.
Details: not given
The MTD is the highest dose tested that stayed within the study's limit of toxicity. Read a high MTD as a wide tolerated range. In turn, `CC1(CN)CCN(c2c(F)cc3c(=O)c(C(=O)O)cn(C4CC4)c3c2C(F)(F)F)C1` (stereo not given) displayed an MTD of 100 mg/kg.
`NC1CCN(c2c(F)cc3c(=O)c(C(=O)O)cn(C4CC4)c3c2F)CC1`: the maximal tolerated dose (MTD) was 100 mg/kg.

Tested on in another assay: not listed separately
The assay can be described thus: Minimum inhibitory concentration (MIC) against gram negative bacteria Prot. rettgeri M-1771. The class given is functional, Providencia rettgeri. The following applies: Providencia rettgeri; read-out: MIC. In short, it runs like this:
as §2
On to `CC1(CN)CCN(c2c(F)cc3c(=O)c(C(=O)O)cn(C4CC4)c3c2C(F)(F)F)C1` (stereo not given), for which the MIC is 0.8 µg/mL (≈ 1.87 µM).
On to `NC1CCN(c2c(F)cc3c(=O)c(C(=O)O)cn(C4CC4)c3c2F)CC1`, for which the MIC came to 0.2 µg/mL (≈ 0.55 µM).

The test system of the next assay is Pseudomonas aeruginosa. Kind of assay: Minimum inhibitory concentration (MIC) against gram negative bacteria Pseudomonas aeruginosa UI-18. The following applies: Pseudomonas aeruginosa; read-out: MIC. It counts as functional. In short, it runs like this: as §2
Take `CC1(CN)CCN(c2c(F)cc3c(=O)c(C(=O)O)cn(C4CC4)c3c2C(F)(F)F)C1` (stereo not given): the MIC came out at 3.1 µg/mL (≈ 7.25 µM).
For the compound `NC1CCN(c2c(F)cc3c(=O)c(C(=O)O)cn(C4CC4)c3c2F)CC1`, the minimum inhibitory concentration (MIC) stood at 0.8 µg/mL (≈ 2.2 µM).

The next assay concerns Staphylococcus aureus. Kind of assay: Minimum inhibitory concentration (MIC) against gram positive bacteria Staphylococcus aureus H-228. The class given is functional. The following applies: Staphylococcus aureus; read-out: MIC. In short, it runs like this:
as §2
Regarding `CC1(CN)CCN(c2c(F)cc3c(=O)c(C(=O)O)cn(C4CC4)c3c2C(F)(F)F)C1` (stereo not given), the MIC stood at 0.05 µg/mL (≈ 0.117 µM).
On to `NC1CCN(c2c(F)cc3c(=O)c(C(=O)O)cn(C4CC4)c3c2F)CC1`, for which the minimum inhibitory concentration (MIC) was found to be 0.1 µg/mL (≈ 0.275 µM).

The test system of a further assay is Staphylococcus aureus. Kind of assay: Minimum inhibitory concentration (MIC) against gram positive bacteria Staphylococcus aureus UC-76. The class given is functional. The following applies: Staphylococcus aureus; read-out: MIC. In short, it runs like this: as §2
Take `CC1(CN)CCN(c2c(F)cc3c(=O)c(C(=O)O)cn(C4CC4)c3c2C(F)(F)F)C1` (stereo not given): the MIC was 0.013 µg/mL (≈ 0.0304 µM).
Regarding `NC1CCN(c2c(F)cc3c(=O)c(C(=O)O)cn(C4CC4)c3c2F)CC1`, the minimal inhibitory concentration (MIC) is 0.025 µg/mL (≈ 0.0688 µM).

For a further assay, the system named is Enterococcus faecalis. Kind of assay: Minimum inhibitory concentration (MIC) against gram positive bacteria Streptococcus faecalis MGH-2. It counts as functional. The following applies: Enterococcus faecalis; read-out: MIC. In short, it runs like this: as §2
For `CC1(CN)CCN(c2c(F)cc3c(=O)c(C(=O)O)cn(C4CC4)c3c2C(F)(F)F)C1` (stereo not given), the MIC worked out at 0.2 µg/mL (≈ 0.468 µM).
As for `NC1CCN(c2c(F)cc3c(=O)c(C(=O)O)cn(C4CC4)c3c2F)CC1`, the MIC stood at 0.2 µg/mL (≈ 0.55 µM).

In another assay the test system is Streptococcus pneumoniae. The assay can be described thus: Minimum inhibitory concentration (MIC) against gram positive bacteria Streptococcus pneumoniae SV-1. It counts as functional. The following applies: Streptococcus pneumoniae; read-out: MIC. In short, it runs like this: as §2
In the case of `CC1(CN)CCN(c2c(F)cc3c(=O)c(C(=O)O)cn(C4CC4)c3c2C(F)(F)F)C1` (stereo not given), the minimum inhibitory concentration (MIC) was found to be 0.05 µg/mL (≈ 0.117 µM).
Regarding `NC1CCN(c2c(F)cc3c(=O)c(C(=O)O)cn(C4CC4)c3c2F)CC1`, the minimum inhibitory concentration (MIC) was determined as 0.4 µg/mL (≈ 1.1 µM).

For a further assay, the system named is Streptococcus pyogenes. The assay can be described thus: Minimum inhibitory concentration (MIC) against gram positive bacteria Streptococcus pyogenes C-203. The following applies: Streptococcus pyogenes; read-out: MIC. The class given is functional. The method in brief: as §2
With `CC1(CN)CCN(c2c(F)cc3c(=O)c(C(=O)O)cn(C4CC4)c3c2C(F)(F)F)C1` (stereo not given), the MIC worked out at 0.05 µg/mL (≈ 0.117 µM).
Regarding `NC1CCN(c2c(F)cc3c(=O)c(C(=O)O)cn(C4CC4)c3c2F)CC1`, the minimal inhibitory concentration (MIC) is 0.4 µg/mL (≈ 1.1 µM).

The test system of another assay is Streptococcus pneumoniae. Kind of assay: In vivo efficacy (s.c.) against Streptococcus pneumoniae SV-1 in mouse protection test. The following applies: Streptococcus pneumoniae, sc; read-out: PD50. The class given is functional. The method in brief:
as §1
In the case of `CC1(CN)CCN(c2c(F)cc3c(=O)c(C(=O)O)cn(C4CC4)c3c2C(F)(F)F)C1` (stereo not given), the ED50 was 0.4 mg/kg.
For the compound `NC1CCN(c2c(F)cc3c(=O)c(C(=O)O)cn(C4CC4)c3c2F)CC1`, the ED50 worked out at 3.6 mg/kg.

For another assay, the system named is Streptococcus pneumoniae. Kind of assay: In vivo efficacy (orally) against Streptococcus pneumoniae SV-1 in mouse protection test. The class given is functional. The following applies: Streptococcus pneumoniae, po; read-out: PD50. In short, it runs like this:
as §1
For `CC1(CN)CCN(c2c(F)cc3c(=O)c(C(=O)O)cn(C4CC4)c3c2C(F)(F)F)C1` (stereo not given), the ED50 turned out to be 1.1 mg/kg.
On the same count and under the same terms, in the case of `NC1CCN(c2c(F)cc3c(=O)c(C(=O)O)cn(C4CC4)c3c2F)CC1` it was 15 mg/kg.
